Measured values taken from the array DNA melting data of Ke et al. (doi:10.1101/2024.01.08.574731).

What was measured:
[1] = folding enthalpy; higher = less favourable; fluorescence melt of hairpins on a sequencing array, two-state fit; settings: sodium 0.088 M
Procedure, shortened: (§1)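 Library hairpins on a sequenced MiSeq flow cell carried annealed Cy3 and quencher oligos, and their Cy3 fluorescence was imaged in 50 mM Na-HEPES pH 8.0 with 25 mM NaCl, in 2.5 °C steps up to 60 °C. Signals were normalised to Cy3 before quenching and to control constructs. Melting temperature and folding enthalpy were obtained from bootstrapped two-state fits, combined by inverse-variance weighting across four replicates, and the fitted temperatures were then raised by 9.35 °C to match UV melts.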

[2] = melting temperature; fluorescence melt of hairpins on a sequencing array, two-state fit, raised by 9.35 °C to match UV melts; settings: sodium 0.088 M
Procedure, shortened: as §1

Sequence | folding enthalpy [1] [kcal/mol] | Tm [2] [°C]
GCGAATGTTCGC ((((....)))) | -25.7 | 50.3
GCGACAATCGC ((((...)))) | -13.9 | 41.3
GCGACACATCGC ((((....)))) | -24.2 | 50.3
GCGACACCTCGC ((((....)))) | -29.5 | 51.3
GCGACAGGAAACTGCCAC (.(.(((....))).).) | -9.04 | 20.6
GCGACATCGAAAGATCGC (((..(((....)))))) | -26.7 | 45.9
GCGACATTCGC ((((...)))) | -14 | 52.3
GCGACCCATCGC ((((....)))) | -19.5 | 52.2
GCGACCGAAAGGTACGC ((((((....))).))) | -23.8 | 58.1
GCGACCGAAAGGTCCCGC ((((((....)))..))) | -13.3 | 42.1
GCGACCGAAAGGTGTCGC ((((((....)))..))) | -35.5 | 59
GCGACCGAAAGGTTACGC ((((((....)))..))) | -26.6 | 50
GCGACCGCTCGC ((((....)))) | -17.3 | 48.1
GCGACCGGAAACGGCCGC (((.(((....))).))) | -25.9 | 65.1
GCGACCGGAAACGGTCAC (.(((((....))))).) | -12.3 | 51.4
GCGACGATCGC ((((...)))) | -13.6 | 42.4
GCGACGCGAAAGCACCGC (((..((....))..))) | -19.7 | 55.8
GCGACGCGAAAGCATAGC ((.(.((....)).).)) | -18.8 | 62.7
GCGACGCGAAAGCGATGC ((..(((....)))..)) | -24.1 | 61.8
GCGACGCGAAAGCTTTGC ((.(.((....)).).)) | -18.6 | 44.7
GCGACGCTTCGC ((((....)))) | -14.7 | 55.7
GCGACGGGAAACCATCGC ((((.((....)).)))) | -45.5 | 51.4
GCGACTGGAAACAGCCAC (.(.(((....))).).) | -12.2 | 27.7
GCGACTGGAAACGGTCGC (((((.(....).))))) | -46.3 | 64.7

Sequence | folding enthalpy [1] [kcal/mol] | Tm [2] [°C]
GCGACTGGTCGC ((((....)))) | -38.1 | 60.3
GCGAGACCGAAAGGTCGC (((..(((....)))))) | -10.3 | 59.1
GCGAGACCTCGC ((((....)))) | -13.8 | 56.5
GCGAGACGAAAGTCCCGC (((.(((....))).))) | -35.6 | 59
GCGAGACGTCGC ((((....)))) | -8.79 | 52.9
GCGAGAGCGAAAGCTCGC (((..(((....)))))) | -9.94 | 65.6
GCGAGCATTCGC ((((....)))) | -27.1 | 57.1
GCGAGCCATCGC ((((....)))) | -28.4 | 57.2
GCGAGCGAAAGCTGGCGC ((((((....)))..))) | -25 | 68.7
GCGAGCGAAAGCTTCCGC ((((((....)))..))) | -16.6 | 44.2
GCGAGCGATCGC ((((....)))) | -25.3 | 53.5
GCGAGCGCTCGC ((((....)))) | -46.8 | 65
GCGAGCGGAAACGCTCAC (.(((((....))))).) | -12.3 | 50.6
GCGAGCGTTCGC ((((....)))) | -14.2 | 49
GCGAGGAATCGC ((((....)))) | -20.5 | 54.6
GCGAGGCGAAAGCAACGC (((..((....))..))) | -21.6 | 61.8
GCGAGGCGAAAGCAGCGC (((..((....))..))) | -29.9 | 68.9
GCGAGGCGAAAGCTTGGC ((.(.((....)).).)) | -12.1 | 46.1
GCGAGGCGAAAGCTTTGC ((.(.((....)).).)) | -20.3 | 51.5
GCGAGGCTTCGC ((((....)))) | -17.9 | 66.7
GCGAGGGTCGC ((((...)))) | -7.26 | 62
GCGAGGTGTCGC ((((....)))) | -5.64 | 65.7
GCGAGTAATCGC ((((....)))) | -20.9 | 58.6
GCGAGTCCTCGC ((((....)))) | -30.2 | 56.2
